# Source: ChEMBL document CHEMBL1649143, “In vitro activities of fluconazole and voriconazole against clinical isolates of Candida spp. determined by disk diffusion testing in Turin, Italy” (2009)
# Legend:
# Pichia kudriavzevii [1] = assay: Antifungal activity against Candida krusei assessed as percent resistant isolates at 1 ug/disc by CLSI M44-A disk diffusion method; type: functional
# How it was run: (§1)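 Agar disk diffusion per CLSI M44-A on clinical Candida isolates collected in Turin, Italy; 1,024 isolates tested in total. Each isolate was classed as susceptible (S), susceptible-dose dependent (SDD) or resistant (R), and the percentage of isolates per species in each category was reported.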
# Clavispora lusitaniae = assay: Antifungal activity against Candida lusitaniae assessed as percent susceptible isolates at 1 ug/disc by CLSI M44-A disk diffusion method; type: functional; how it was run: as §1
# Kluyveromyces marxianus [2] = assay: Antifungal activity against Candida kefyr assessed as percent susceptible isolates at 1 ug/disc by CLSI M44-A disk diffusion method; type: functional; how it was run: as §1
# Nakaseomyces glabratus [3] = assay: Antifungal activity against Candida glabrata assessed as percent susceptible isolates at 1 ug/disc by CLSI M44-A disk diffusion method; type: functional; how it was run: as §1
# Cyberlindnera jadinii = assay: Antifungal against Candida utilis assessed as percent susceptible isolates at 1 ug/disc by CLSI M44-A disk diffusion method; type: functional; how it was run: as §1
# Candida albicans [4] = assay: Antifungal activity against Candida albicans assessed as percent susceptible isolates at 1 ug/disc by CLSI M44-A disk diffusion method; type: functional; how it was run: as §1
# Candida = assay: Antifungal activity against Candida sp. by reference dilution method; type: functional
# [5] = Antifungal activity against Candida humicola assessed as percent susceptible isolates at 1 ug/disc by CLSI M44-A disk diffusion method; type: functional; how it was run: as §1
# Nakaseomyces glabratus [6] = assay: Antifungal activity against Candida glabrata assessed as dose dependent percent susceptible isolates at 1 ug/disc by CLSI M44-A disk diffusion method; type: functional; how it was run: as §1
# [Candida] intermedia = Antifungal activity against Candida intermedia assessed as percent susceptible isolates at 1 ug/disc by CLSI M44-A disk diffusion method; type: functional, Sungouiella intermedia; how it was run: as §1
# Pichia kudriavzevii [7] = assay: Antifungal activity against Candida krusei assessed as dose dependent percent susceptible isolates at 1 ug/disc by CLSI M44-A disk diffusion method; type: functional; how it was run: as §1
# Candida parapsilosis [8] = assay: Antifungal activity against Candida parapsilosis by reference dilution method; type: functional; conditions: Lodderomyces parapsilosis
# Candida parapsilosis [9] = assay: Antifungal activity against Candida parapsilosis assessed as percent susceptible isolates at 1 ug/disc by CLSI M44-A disk diffusion method; type: functional; how it was run: as §1
# Pichia norvegensis [10] = assay: Antifungal activity against Candida norvegensis assessed as percent dose dependent percent susceptible isolates at 1 ug/disc by CLSI M44-A disk diffusion method; type: functional; how it was run: as §1
# Pichia norvegensis [11] = assay: Antifungal activity against Candida norvegensis by reference dilution method; type: functional
# Nakaseomyces glabratus [12] = assay: Antifungal activity against Candida glabrata by reference dilution method; type: functional
# Kluyveromyces marxianus [13] = assay: Antifungal activity against Candida kefyr assessed as percent dose dependent percent susceptible isolates at 1 ug/disc by CLSI M44-A disk diffusion method; type: functional; how it was run: as §1
# Pichia kudriavzevii [14] = assay: Antifungal activity against Candida krusei assessed as percent susceptible isolates at 1 ug/disc by CLSI M44-A disk diffusion method; type: functional; how it was run: as §1
# [15] = Antifungal activity against Candida holmii assessed as percent susceptible isolates at 1 ug/disc by CLSI M44-A disk diffusion method; type: functional; conditions: Kazachstania exigua; how it was run: as §1
# Nakaseomyces glabratus [16] = assay: Antifungal activity against Candida glabrata assessed as percent resistant isolates at 1 ug/disc by CLSI M44-A disk diffusion method; type: functional; how it was run: as §1
# Pichia fermentans = assay: Antifungal activity against Candida lambica assessed as percent susceptible isolates at 1 ug/disc by CLSI M44-A disk diffusion method; type: functional; how it was run: as §1
# Candida albicans [17] = assay: Antifungal activity against Candida albicans by reference dilution method; type: functional
# Pichia norvegensis [18] = assay: Antifungal activity against Candida norvegensis assessed as percent susceptible isolates at 1 ug/disc by CLSI M44-A disk diffusion method
# Candida tropicalis [19] = assay: Antifungal activity against Candida tropicalis by reference dilution method; type: functional
# Candida tropicalis [20] = assay: Antifungal activity against Candida tropicalis assessed as percent resistant isolates at 1 ug/disc by CLSI M44-A disk diffusion method; type: functional; how it was run: as §1
# Candida tropicalis [21] = assay: Antifungal activity against Candida tropicalis assessed as percent susceptible isolates at 1 ug/disc by CLSI M44-A disk diffusion method; type: functional; how it was run: as §1
# Pichia kudriavzevii [22] = assay: Antifungal activity against Candida krusei by reference dilution method; type: functional
# Candida tropicalis [23] = assay: Antifungal activity against Candida tropicalis assessed as dose dependent percent susceptible isolates at 1 ug/disc by CLSI M44-A disk diffusion method; type: functional; how it was run: as §1
# [24] = Antifungal activity against Candida membranifaciens assessed as percent susceptible isolates at 1 ug/disc by CLSI M44-A disk diffusion method; type: functional; how it was run: as §1
# Diutina rugosa = assay: Antifungal activity against Candida rugosa assessed as percent susceptible isolates at 1 ug/disc by CLSI M44-A disk diffusion method; type: functional; how it was run: as §1
# Kluyveromyces marxianus [25] = assay: Antifungal activity against Candida kefyr by reference dilution method; type: functional
smiles,measurement,setting,value
C[C@@H](c1ncncc1F)[C@](O)(Cn1cncn1)c1ccc(F)cc1F [VORICONAZOLE],Activity,Pichia kudriavzevii [1],4%
same,Activity,Clavispora lusitaniae,100%
same,Activity,Kluyveromyces marxianus [2],96%
same,Activity,Nakaseomyces glabratus [3],87%
same,Activity,Cyberlindnera jadinii,100%
same,Activity,Candida albicans [4],99.8%
same,MIC50,Candida,0.06 µg/mL
same,MIC90,Candida,1 µg/mL
same,Activity,[5],100%
same,Activity,Nakaseomyces glabratus [6],3%
same,Activity,[Candida] intermedia,100%
same,Activity,Pichia kudriavzevii [7],4%
same,MIC50,Candida parapsilosis [8],0.06 µg/mL
same,MIC90,Candida parapsilosis [8],0.12 µg/mL
same,Activity,Candida parapsilosis [9],100%
same,Activity,Pichia norvegensis [10],7%
same,MIC50,Pichia norvegensis [11],0.25 µg/mL
same,MIC90,Pichia norvegensis [11],1 µg/mL
same,MIC50,Nakaseomyces glabratus [12],0.25 µg/mL
same,MIC90,Nakaseomyces glabratus [12],4 µg/mL
same,Activity,Kluyveromyces marxianus [13],4%
same,Activity,Pichia kudriavzevii [14],92%
same,Activity,[15],100%
same,Activity,Nakaseomyces glabratus [16],11%
same,Activity,Pichia fermentans,100%
same,MIC50,Candida albicans [17],0.06 µg/mL
same,MIC90,Candida albicans [17],0.12 µg/mL
same,Activity,Pichia norvegensis [18],93%
same,MIC50,Candida tropicalis [19],0.12 µg/mL
same,MIC90,Candida tropicalis [19],2 µg/mL
same,Activity,Candida tropicalis [20],7%
same,Activity,Candida tropicalis [21],90%
same,MIC50,Pichia kudriavzevii [22],0.5 µg/mL
same,MIC90,Pichia kudriavzevii [22],2 µg/mL
same,Activity,Candida tropicalis [23],3%
same,Activity,[24],100%
same,Activity,Diutina rugosa,100%
same,MIC,Kluyveromyces marxianus [25],0.008 µg/mL
same,MIC50,Kluyveromyces marxianus [25],0.01 µg/mL
same,MIC90,Kluyveromyces marxianus [25],0.06 µg/mL
